Assay [1] can be described thus: S. cerevisiae growth inhibition in permissive medium (OD615), pilot counter-assay for S. cerevisiae lifespan shortening project, permissive growth control (AID 705;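 active means growth inhibition above 25% in both replicates, a cutoff set 3 SD above the mean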). The conditions noted are these: OD615, 24 h, at 10 µM, stronger effect = higher value. Summed up:
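System – S. cerevisiae with engineered DeaD lifespan system · Buffer or medium – SC raffinose/galactose permissive medium · Schedule – cells pre-grown 4 h, then 24 h compound exposure, 30 °C humidified · Technique – culture turbidity as optical density at 615 nm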

Assay [2] in a line: S. cerevisiae growth inhibition in restrictive medium, OD615, pilot screen, restrictive growth control, yeast lifespan reduction project (AID 706;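 active means growth inhibition above a set limit, 3 SD over mean compound inhibition, in both replicates, cut at about 43% in these data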;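 further: modified DeaD lifespan yeast strain shifted to restrictive glucose medium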). The conditions noted are these: OD615, 48 h, at 10 µM, stronger effect = higher value. The method, boiled down: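 Material: engineered S. cerevisiae DeaD strain / Medium: glucose-based CSMM-D restrictive medium / Compound: single dose of 10 µM compound final, 0.25% DMSO / Timing: 4 h pre-incubation, 48 h exposure at 30 °C / Technique: OD615 absorbance reading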

A short description of assay [3]: doxorubicin toxicity protection in MRP-1 cells – H69AR cells, CellTiter-Glo, duplicate, MRP-1 activator project, pilot screen (AID 807;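 active means viability increase at or above a cutoff of the median across tested compounds plus 3 SD, cut at about 8.5% in these data, passing the limit was not always enough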;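 further: compound pretreatment 18-22 h then 72 h combined with doxorubicin; 0% = doxorubicin alone and 100% = vehicle without doxorubicin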). The conditions noted are these: H69AR viability with doxorubicin, CellTiter-Glo luminescence; at 10 µM; stronger effect = higher value.
Assay [4] in a line: viability of HCT116 without oncogenic beta-catenin – human colon tumor cells, pilot screen (AID 823;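 active means cell viability at or below a set limit in both duplicate runs, the limit being the all-compound median minus 4 SD, cut at about 23% in these data, passing the limit was not always enough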;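 further: 0% = wells killed by 20 µM Hyamine and 100% = untreated DMSO cell wells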). To be noted: HCT116 beta-catenin knockout viability, CellTiter-Glo, 60 h; at 10 µM; stronger effect = lower value. In general terms: ATP-based viability assays read luminescence as a measure of living cells.
Assay [5] in a line: viability of PTEN-null HCT116 cells – cell-based, HCT116 clonal line, CellTiter-Glo, pilot screen (AID 824;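 active means viability at or below 27.92% in each of two runs, the all-compound median minus 4 SD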;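 further: 0% = 20 µM Hyamine control and 100% = vehicle cell control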). The conditions noted are these: HCT116 PTEN-deleted viability, 60 h, at 10 µM, stronger effect = lower value.
Assay [6] can be described thus: RAM pathway blockade in budding yeast – dse1pr::URA3 reporter, 5-FOA selection, pilot screen (AID 869;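 active means inhibition over a set limit, the all-compound mean plus 3 SD, in both replicate runs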;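 further: 0% = DMSO wells with no growth and 100% = 10 µM 1-NA-PP1 with full growth; RAM network block rescues cells from 5-FOA so hits raise OD615 growth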). To be noted: S. cerevisiae dse1pr::URA3 5-FOA growth, OD615, 2 d; at 10 µM; stronger effect = higher value; strain carries analog-sensitive mutant Cbk1 kinase.
The nature of assay [7]: RAM signaling pathway blockade in yeast – S. cerevisiae, Pdr1DBD-CYC8 efflux-inhibited sensitized strain, primary screen (AID 1298).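 Further: 0% = DMSO untreated cells without growth and 100% = 10 µM 1-NA-PP1 full growth; higher means more yeast growth rescued from 5-FOA killing.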 The conditions noted are these: S. cerevisiae cbk1-as DSE1-URA3 strain, 5-FOA growth OD615, 2 d; at 50 µM; stronger effect = higher value.

A number with no mark means an inactive call. Results filed as inconclusive are left out. Activity calls are given as the source filed them.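 How the source made its calls, unless noted: active means RAM network inhibition above 8.4% in each of two replicates, 3 SD over the compound average; inconclusive means above 8.4% inhibition in only one replicate; inactive means 8.4% inhibition or less in each replicate.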

Broadly, the viability is a read-out of living cells in per cent, often relative to untreated cells. As a reminder, the inhibition is the drop in the measured response relative to a control, in per cent. For the compound `COCCN(CCOC)C(=O)c1cc2sc3ccccc3c2s1`, the growth inhibition in assay [1] was -6.12%; in assay [2], -4.95%. For the same compound, the viability increase in assay [3] was 0.72%. Besides, the viability in assay [4] was 92.4%; in assay [5], 90.4%. The inhibition in assay [6] is 0.11%. Besides, in assay [7], the RAM network inhibition was 0.31%.
On to `CC1(C)CC(=O)C2=C(C1)Nc1ccccc1NC2c1nc2ccccc2[nH]1` (stereo unspecified), for which the growth inhibition in assay [1] is -10.1%; in assay [2], 1.04%. Further, in assay [3], the viability increase was -3.97%. The viability in assay [4] was 100%; in assay [5], 95.7%. The inhibition in assay [6] was 1.65%. The RAM network inhibition in assay [7] is 1.45%.
In the case of `COc1ccccc1-n1c(CNC(=O)c2ccco2)nnc1SCC(=O)Nc1nccs1`, the figures for the growth inhibition in assay [1] and in assay [2] were -0.655% and -2.6%, respectively. Also, the viability increase in assay [3] was -5.08%. In addition, the viability in assay [4] was 77.4%; in assay [5], 66.2%. Besides, the inhibition in assay [6] is 1.09%. In addition, the RAM network inhibition in assay [7] was 1.25%.
Consider `Cc1cccc(NS(=O)(=O)c2ccccc2)n1`, for which the growth inhibition in assay [1] was -4.51%; in assay [2] it was 11.2%. Further, the viability increase in assay [3] was 2.49%. Further, the viability is 106% in assay [4] and 104% in assay [5]. Also, in assay [6], the inhibition is 0.75%. In assay [7], the RAM network inhibition is 0.26%.
Regarding `CCOC(=O)CNc1c(N2CCN(c3ccccn3)CC2)c(=O)c1=O`, the growth inhibition in assay [1] is 2.94%; in assay [2], 13.8%. In assay [3], the viability increase was -1.12%. Besides, the figures for the viability in assay [4] and in assay [5] were 110% and 102%, respectively. For the same compound, in assay [6], the inhibition is 1.91%. The RAM network inhibition in assay [7] was -0.36%.
As for `O=C(O)c1cc2nc(C3CC3)cc(C(F)(F)F)n2n1`, the growth inhibition was -2.34% in assay [1] and -2.47% in assay [2]. Also, the viability increase in assay [3] was 0.62%. Further, the viability in assay [4] is 102%; in assay [5] it was 90.1%. Further, the inhibition in assay [6] is 1.67%. The RAM network inhibition in assay [7] is -2.13%.
Regarding `O=C(Nc1ccc(F)cc1)C1CCCN(S(=O)(=O)c2cccc3cccnc23)C1` (stereo unspecified), the growth inhibition in assay [1] was -10.2%; in assay [2] it was -7.79%. For the same compound, the viability increase in assay [3] is -0.85%. Also, the viability in assay [4] is 80.8%; in assay [5], 80.3%. The inhibition in assay [6] was 2.16%. Also, the RAM network inhibition in assay [7] is 7.62%.
As for `COc1ccc(OC)c(NC(=O)CSc2nnc(Cn3c(=O)sc4ccccc43)n2C)c1`, the growth inhibition in assay [1] was -10.2%; in assay [2], -1.53%. The viability increase in assay [3] is -2.91%. Besides, the viability was 94.3% in assay [4] and 86.5% in assay [5]. Moreover, in assay [6], the inhibition was 2.36%. The RAM network inhibition in assay [7] was 3.22%.
For the compound `COc1cccc(-n2c(Cc3cc(=O)[nH]c(=O)[nH]3)nnc2SCC(=O)NC2CCCC2)c1`, the growth inhibition in assay [1] is -6.3%; in assay [2], 8.16%. Further, the viability increase in assay [3] is -0.03%. Moreover, the viability in assay [4] and in assay [5] was 101% each time. In addition, the inhibition in assay [6] was 2.87%. In assay [7], the RAM network inhibition is -1.25%.
For `O=C1c2ccccc2C(O)N1Cc1ccco1` (stereo unspecified), the growth inhibition was 5.97% in assay [1] and -0.555% in assay [2]. Also, in assay [3], the viability increase was -2.36%. Also, the viability in assay [4] was 93.6%; in assay [5], 94.6%. Also, in assay [6], the inhibition was 0.695%. For the same compound, the RAM network inhibition in assay [7] is 0.68%.
As to `O=C(O)CCSc1nnc(-c2ccccc2)n1-c1ccccc1`, the growth inhibition in assay [1] is 4.3%; in assay [2], 50.6% (active). Moreover, in assay [3], the viability increase was 0.8%. Moreover, the figures for the viability in assay [4] and in assay [5] were 94.4% and 98.3%, respectively. The inhibition in assay [6] was 1.48%. In addition, the RAM network inhibition in assay [7] is 0.72%.
On to `CC(C)(C)n1nc2c(c1NC(=O)Cc1ccc(F)cc1)CSC2`, for which the growth inhibition was 1.52% in assay [1] and -7.53% in assay [2]. In addition, the viability increase in assay [3] was -0.87%. Further, the figures for the viability in assay [4] and in assay [5] were 94% and 88.2%, respectively. Further, the inhibition in assay [6] is 2.36%. For the same compound, in assay [7], the RAM network inhibition was 5.41%.
Take `CCC1(C(=O)O)NC(c2cc(OC)ccc2O)C2C(=O)N(Cc3ccccc3)C(=O)C21` (stereo unspecified): the growth inhibition in assay [1] was 2.51%; in assay [2], -7.93%. In addition, the viability increase in assay [3] is -0.32%. For the same compound, the viability in assay [4] was 102%; in assay [5], 99.8%. In assay [6], the inhibition was 0.37%. Moreover, the RAM network inhibition in assay [7] was 1.51%.
On to `CC(=O)c1cc(F)c(N2CCN(CCC#N)CC2)cc1C`, for which the growth inhibition is -3.07% in assay [1] and -19.6% in assay [2]. Besides, the viability increase in assay [3] is -0.38%. Besides, the viability in assay [4] is 105%; in assay [5], 81.3%. The inhibition in assay [6] was 0.35%. For the same compound, the RAM network inhibition in assay [7] is 0.47%.
Take `CCOc1ccc(N(CC(=O)Nc2nccs2)S(=O)(=O)c2c(C)noc2C)cc1`: the growth inhibition in assay [1] was -3.78%; in assay [2], 5.32%. For the same compound, the viability increase in assay [3] was -1.1%. The results for the viability in assay [4] and in assay [5] were 97.5% and 89.1%, respectively. Further, in assay [6], the inhibition is 1.25%. Besides, in assay [7], the RAM network inhibition is 8.94%.
As to `CCCc1cc(C(=O)Nc2cccc(Cl)c2)no1`, the growth inhibition is -7.36% in assay [1] and -1.01% in assay [2]. Besides, the viability increase in assay [3] is 0.77%. Also, the viability in assay [4] is 102%; in assay [5] it was 97.7%. The inhibition in assay [6] was 1.44%. In assay [7], the RAM network inhibition was -1.31%.
Take `O=C(C1CC(=O)N(C2CCCC2)C1)N1CCN(c2ccc(F)cc2)CC1` (stereo unspecified): the figures for the growth inhibition in assay [1] and in assay [2] were -1.42% and 1.6%, respectively. In assay [3], the viability increase was 0.11%. For the same compound, the results for the viability in assay [4] and in assay [5] were 94.3% and 95.2%, respectively. Besides, the inhibition in assay [6] was 1.39%. Moreover, the RAM network inhibition in assay [7] is 2.53%.
With `CCC(C)NC(=O)C1CCN(C(=O)c2ccccc2)CC1` (stereo unspecified), the growth inhibition in assay [1] was -3.49%; in assay [2], -5.37%. In assay [3], the viability increase is 0.74%. Besides, the viability was 102% in assay [4] and 98.2% in assay [5]. For the same compound, the inhibition in assay [6] is 1.18%. Moreover, in assay [7], the RAM network inhibition is 1.87%.
